In ChEMBL document CHEMBL4229550, “An antimycobacterial pleuromutilin analogue effective against dormant bacilli” (Bioorg Med Chem, 2018):
Values after ≈ are worked out from the molar mass of the structure shown. Active and inactive are the calls of the source. No cut-off for these calls is given here.

Legend:
[1] = system: Mycobacterium tuberculosis; experiment: Antibacterial activity against Mycobacterium tuberculosis; format: functional; settings: read-out: MIC100
Summary of the method: (§1)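 Mtb H37Rv grown in 7H9/OADC at 37 °C with shaking to OD600 0.5. The 0.5-OD culture is exposed aerobically to serial dilutions for 15 days at 37 °C. Resazurin (0.02% stock) is then added for 4 h at 37 °C with shaking.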

Escherichia coli [2] = experiment: Inhibition of protein translation/transcription in Escherichia coli S30 cell extract at 0.5 ug/ml using circular DNA with pBESTluc after 60 mins by luciferase reporter gene assay; format: functional
Summary of the method: (§2)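 Coupled transcription/translation used E. coli S30 extract, amino acid mix and premix, with the pBESTluc template carrying firefly luciferase under the tac promoter. Compounds were added in DMSO and reactions were started with DNA. Incubation was 60 min at 37 °C, stopped on ice, and luciferase was read after adding assay substrate.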

Escherichia coli [3] = experiment: Inhibition of protein translation/transcription in Escherichia coli S30 cell extract at 0.1 ug/ml using circular DNA with pBESTluc after 60 mins by luciferase reporter gene assay; format: functional; summary of the method: as §2
Vero = experiment: Cytotoxicity against African green monkey Vero cells assessed as reduction in cell viability after 72 hrs by MTT assay; format: cell-based; settings: Chlorocebus sabaeus
Summary of the method: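 Vero cells were grown in complete EMEM with 10% FBS and exposed for 72 h to 0.78–200 µg/mL. The medium was then swapped for phenol-red-free EMEM and MTT was added. Formazan absorbance was read at 570 nm to give IC50.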

[4] = Selectivity index, ratio of IC50 for African green monkey Vero cells to MIC100 for replicating Mycobacterium tuberculosis H37Rv by MABA; format: toxicity; settings: read-out: Selectivity Index
Summary of the method: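 Vero cells are cultured in EMEM with 10% FBS and exposed for 72 h to 0.78–200 µg/mL. Medium is switched to phenol-red-free EMEM, MTT is added, and formazan is read at 570 nm to give IC50. The selectivity index is Vero IC50 divided by the MABA MIC.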

[5] = system: Mycobacterium tuberculosis; experiment: Antibacterial activity against replicating Mycobacterium tuberculosis H37Rv incubated for 15 days under aerobic condition by MABA; format: functional; settings: 360 h, read-out: MIC100; summary of the method: as §1
Clostridioides difficile = experiment: Bactericidal activity against Clostridium difficile ATCC 700057 incubated for 24 hrs […] by MABA; format: functional; settings: ATCC 700057, 24 h
[6] = Half life in Sprague-Dawley rat liver microsomes at 500 ng/ml preincubated for 5 mins followed by NADPH addition by C-MS/MS analysis; format: ADME, microsome
Bacillus subtilis [7] = experiment: Antibacterial activity against Bacillus subtilis ATCC 6051 incubated for 24 hrs under aerobic condition by MABA; format: functional; settings: ATCC 6051, 24 h, read-out: MIC100
Summary of the method: (§3)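 Mid-log cultures at OD 0.5 were exposed to serial dilutions under aerobic conditions at 37 °C for 24 h. Resazurin was then added from a 0.08% stock for 1 h. MIC100 was the lowest concentration where the dye stayed blue (pink means growth). Absorbance was also read at 570 and 600 nm.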

Klebsiella pneumoniae [8] = experiment: Bactericidal activity against Klebsiella pneumoniae ATCC 12019 incubated for 24 hrs under aerobic condition by MABA; format: functional; settings: ATCC 12019, 24 h
Acinetobacter baumannii [9] = experiment: Antibacterial activity against Acinetobacter baumannii ATCC 19606 incubated for 24 hrs under aerobic condition by MABA; format: functional; settings: ATCC 19606 = CIP 70.34 = JCM 6841, 24 h, read-out: MIC100; summary of the method: as §3
Escherichia coli [10] = experiment: Bactericidal activity against Escherichia coli ATCC 10798 incubated for 24 hrs under aerobic condition by MABA; format: functional; settings: ATCC 10798, 24 h
Staphylococcus aureus [11] = experiment: Bactericidal activity against Staphylococcus aureus BAA 1683 incubated for 24 hrs under aerobic condition by MABA; format: functional; settings: BAA 1683, 24 h
Enterococcus faecalis [12] = experiment: Bactericidal activity against Enterococcus faecalis ATCC 19433 incubated for 24 hrs under aerobic condition by MABA; format: functional; settings: ATCC 19433, 24 h
Staphylococcus aureus [13] = experiment: Antibacterial activity against Staphylococcus aureus BAA 1683 incubated for 24 hrs under aerobic condition by MABA; format: functional; settings: BAA 1683, 24 h, read-out: MIC100; summary of the method: as §3
Streptococcus pneumoniae [14] = experiment: Bactericidal activity against Streptococcus pneumoniae ATCC 6301 incubated for 24 hrs under aerobic condition by MABA; format: functional; settings: ATCC 6301, 24 h
Acinetobacter baumannii [15] = experiment: Bactericidal activity against Acinetobacter baumannii ATCC 19606 incubated for 24 hrs under aerobic condition by MABA; format: functional; settings: ATCC 19606 = CIP 70.34 = JCM 6841, 24 h
Streptococcus salivarius [16] = experiment: Antibacterial activity against Streptococcus salivarius […] incubated for 24 hrs under aerobic condition by MABA; format: functional; settings: read-out: MIC100
Summary of the method: (§4)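 Resazurin was then added from a 0.08% stock for 1 h. MIC100 was the lowest concentration where the dye stayed blue (pink means growth). Absorbance was also read at 570 and 600 nm.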

Klebsiella pneumoniae [17] = experiment: Antibacterial activity against Klebsiella pneumoniae ATCC 12019 incubated for 24 hrs under aerobic condition by MABA; format: functional; settings: ATCC 12019, 24 h, read-out: MIC100; summary of the method: as §3
Escherichia coli [18] = experiment: Antibacterial activity against Escherichia coli ATCC 10798 incubated for 24 hrs under aerobic condition by MABA; format: functional; settings: ATCC 10798, 24 h, read-out: MIC100; summary of the method: as §3
Enterococcus faecalis [19] = experiment: Bactericidal activity against Enterococcus faecalis ATCC 349 incubated for 24 hrs under aerobic condition by MABA; format: functional; settings: ATCC 349, 24 h
Staphylococcus aureus [20] = experiment: Bactericidal activity against Staphylococcus aureus BAA 44 incubated for 24 hrs under aerobic condition by MABA; format: functional; settings: BAA 44, 24 h
[21] = system: Mycobacterium tuberculosis; experiment: Bactericidal activity against replicating Mycobacterium tuberculosis H37Rv incubated for 15 days under aerobic condition by MABA; format: functional; settings: 360 h; summary of the method: as §1
Streptococcus pneumoniae [22] = experiment: Antibacterial activity against Streptococcus pneumoniae ATCC 6301 incubated for 24 hrs under aerobic condition by MABA; format: functional; settings: ATCC 6301, 24 h, read-out: MIC100; summary of the method: as §3
Streptococcus salivarius [23] = experiment: Bactericidal activity against Streptococcus salivarius ATCC 6301 incubated for 24 hrs under aerobic condition by MABA; format: functional; settings: ATCC 6301, 24 h
Bacillus subtilis [24] = experiment: Bactericidal activity against Bacillus subtilis ATCC 6051 incubated for 24 hrs under aerobic condition by MABA; format: functional; settings: ATCC 6051, 24 h
[25] = system: Mycolicibacterium smegmatis; experiment: Antibacterial activity against Mycobacterium smegmatis ATCC 607 incubated for 48 hrs under aerobic condition by MABA; format: functional; settings: ATCC 607, 48 h, read-out: MIC100
Summary of the method: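 Mid-log culture at OD 0.5 was incubated with serial dilutions aerobically at 37 °C for 48 h. Resazurin was then added from a 0.08% stock for 1 h. MIC100 was the lowest concentration that stayed blue; absorbance was also read at 570/600 nm.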

Enterococcus faecalis [26] = experiment: Antibacterial activity against Enterococcus faecalis ATCC 349 incubated for 24 hrs under aerobic condition by MABA; format: functional; settings: ATCC 349, 24 h, read-out: MIC100; summary of the method: as §3
Staphylococcus aureus [27] = experiment: Antibacterial activity against Staphylococcus aureus ATCC 25923 incubated for 24 hrs under aerobic condition by MABA; format: functional; settings: ATCC 25923, 24 h, read-out: MIC100; summary of the method: as §3
Enterococcus faecalis [28] = experiment: Antibacterial activity against Enterococcus faecalis ATCC 19433 incubated for 24 hrs under aerobic condition by MABA; format: functional; settings: ATCC 19433, 24 h, read-out: MIC100; summary of the method: as §3
Staphylococcus aureus [29] = experiment: Antibacterial activity against Staphylococcus aureus incubated for 24 hrs under aerobic condition by MABA; format: functional; settings: read-out: MIC100; summary of the method: as §4
Erythrocyte = experiment: Hemolytic activity in sheep erythrocytes after 2 hrs; format: ADME, cell-based; settings: Ovis aries
Summary of the method: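 Washed heparinized sheep erythrocytes at 3% in buffer pH 7.4 were treated with 2–200 µg/mL for 2 h at 37 °C with gentle shaking. Triton X-100 (0.01–1%) was the positive control and PEG:H2O diluent the negative control. Released hemoglobin was read at OD540 and % hemolysis calculated against both controls.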

Staphylococcus aureus [30] = experiment: Bactericidal activity against Staphylococcus aureus BAA 2094 incubated for 24 hrs under aerobic condition by MABA; format: functional; settings: BAA 2094, 24 h
Staphylococcus aureus [31] = experiment: Antibacterial activity against Staphylococcus aureus BAA 2094 incubated for 24 hrs under aerobic condition by MABA; format: functional; settings: BAA 2094, 24 h, read-out: MIC100; summary of the method: as §4
[32] = system: Mycobacterium tuberculosis; experiment: Bactericidal activity against Mycobacterium tuberculosis H37Rv at 2 times MIC measured every 24 hrs up to 12 days by time kill assay relative to control; format: functional
Summary of the method: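 Mid-log H37Rv (OD 0.5) is diluted to OD 0.25 and exposed at MIC, 2×MIC or 4×MIC. Every 24 h cultures are diluted 10- to 10,000-fold and plated on 7H10/OADC agar. Plates are incubated 15 days at 37 °C before colony counts.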

Staphylococcus aureus [33] = experiment: Bactericidal activity against Staphylococcus aureus ATCC 25923 incubated for 24 hrs under aerobic condition by MABA; format: functional; settings: ATCC 25923, 24 h
Staphylococcus aureus [34] = experiment: Bactericidal activity against Staphylococcus aureus incubated for 24 hrs under aerobic condition by MABA; format: functional
[35] = system: Mycolicibacterium smegmatis; experiment: Bactericidal activity against Mycobacterium smegmatis ATCC 607 incubated for 48 hrs under aerobic condition by MABA; format: functional; settings: ATCC 607, 48 h
Staphylococcus aureus [36] = experiment: Antibacterial activity against Staphylococcus aureus BAA 44 incubated for 24 hrs under aerobic condition by MABA; format: functional; settings: BAA 44, 24 h, read-out: MIC100; summary of the method: as §3
[37] = Apparent permeability from basolateral to apical side in human Caco2 cells at 10 uM after 2 hrs by LC-MS/MS analysis; format: ADME, cell-based; settings: caco-2, 2 h

C=C[C@]1(C)C[C@@H](OC(=O)CSC(C)(C)CNC(=O)[C@H](N)CC(C)C)[C@]2(C)[C@H](C)CC[C@]3(CC[C@@H](O)[C@H]32)[C@@H](C)[C@@H]1O
MIC [1]: < 6.25 mg/L | inhibition (Escherichia coli [2]): Active | inhibition (Escherichia coli [3]): Active | IC50 (Vero): 35 mg/L (≈ 60.3 µM) | selectivity ratio [4]: 11.4 | MIC [5]: 3.06 mg/L (≈ 5.27 µM)

CC[C@]1(C)C[C@@H](OC(=O)CSC(C)(C)CNC(=O)[C@H](N)CC(C)C)[C@]2(C)[C@H](C)CC[C@]3(CCC(=O)[C@H]32)[C@@H](C)[C@@H]1O
MBC (Clostridioides difficile): 1.56 mg/L (≈ 2.69 µM) | t1/2 [6]: < 5 min | MIC [1]: < 6.25 mg/L | MIC (Bacillus subtilis [7]): 12.5 mg/L (≈ 21.5 µM) | MBC (Klebsiella pneumoniae [8]): > 25 mg/L | MIC (Acinetobacter baumannii [9]): 9.38 mg/L (≈ 16.1 µM) | MBC (Escherichia coli [10]): > 25 mg/L | MBC (Staphylococcus aureus [11]): > 25 mg/L | MBC (Enterococcus faecalis [12]): 25 mg/L (≈ 43 µM) | MIC (Staphylococcus aureus [13]): > 25 mg/L | MBC (Streptococcus pneumoniae [14]): > 25 mg/L | MBC (Acinetobacter baumannii [15]): 12.5 mg/L (≈ 21.5 µM) | inhibition (Escherichia coli [2]): Active | inhibition (Escherichia coli [3]): Active | MIC (Streptococcus salivarius [16]): 0.4 mg/L (≈ 0.689 µM) | MIC (Klebsiella pneumoniae [17]): 25 mg/L (≈ 43 µM) | MIC (Escherichia coli [18]): 12.5 mg/L (≈ 21.5 µM) | MBC (Enterococcus faecalis [19]): > 25 mg/L | MBC (Staphylococcus aureus [20]): > 25 mg/L | MBC [21]: 0.77 mg/L (≈ 1.33 µM) | MIC (Streptococcus pneumoniae [22]): 25 mg/L (≈ 43 µM) | MBC (Streptococcus salivarius [23]): > 25 mg/L | MBC (Bacillus subtilis [24]): 25 mg/L (≈ 43 µM) | MIC [25]: 6.25 mg/L (≈ 10.8 µM) | MIC (Enterococcus faecalis [26]): > 25 mg/L | MIC (Staphylococcus aureus [27]): > 25 mg/L | MIC (Enterococcus faecalis [28]): 12.5 mg/L (≈ 21.5 µM) | MIC (Staphylococcus aureus [29]): 0.4 mg/L (≈ 0.689 µM) | IC50 (Erythrocyte): > 200 µM | MBC (Staphylococcus aureus [30]): > 25 mg/L | MIC (Staphylococcus aureus [31]): > 25 mg/L | Activity [32]: 100% | IC50 (Vero): 25 mg/L (≈ 43 µM) | selectivity ratio [4]: 32 | MBC (Staphylococcus aureus [33]): > 25 mg/L | MIC [5]: 0.78 mg/L (≈ 1.34 µM) | MBC (Staphylococcus aureus [34]): 0.8 mg/L (≈ 1.38 µM) | MBC [35]: 25 mg/L (≈ 43 µM) | MIC (Staphylococcus aureus [36]): > 25 mg/L

CCCCCCCCCCCCC/C=C/C(=O)N[C@H]1[C@H](O[C@H]2O[C@H](CO)[C@@H](O)[C@H](O)[C@H]2NC(C)=O)O[C@H](CC(O)[C@H]2O[C@@H](n3ccc(=O)[nH]c3=O)[C@H](O)[C@@H]2O)[C@H](O)[C@@H]1O (some centres undefined)
IC50 (Erythrocyte): 15 µM | IC50 (Vero): 0.18 mg/L (≈ 0.213 µM) | MIC [5]: 12.5 mg/L (≈ 14.8 µM)

CNC(=C[N+](=O)[O-])NCCSCc1ccc(CN(C)C)o1 [RANITIDINE]
Papp [37]: 11.4 nm/s
